In ChEMBL document CHEMBL1156002, “Synthesis, Raman, FT-IR, NMR spectroscopic characterization, antimicrobial activity, cytotoxicity and DNA binding of new mixed aza-oxo-thia macrocyclic compounds” (2009):
≈ marks a conversion by molar mass, not a printed value. Calls of active or inactive are those of the source. The rule behind the calls is not given here.

How the values were obtained:
Escherichia coli = assay: Antibacterial activity against Escherichia coli ATCC 11230 after 24 hrs by broth micro dilution method; assay type: functional; details: ATCC 11230, 24 h
Staphylococcus aureus [1] = assay: Antibacterial activity against Staphylococcus aureus ATCC 6538 after 24 hrs by broth micro dilution method; assay type: functional; details: ATCC 6538, 24 h
Bacillus cereus [2] = assay: Antibacterial activity against Bacillus cereus ATCC 7064 after 24 hrs by broth micro dilution method; assay type: functional; details: ATCC 7064, 24 h
Micrococcus luteus = assay: Antibacterial activity against Micrococcus luteus La 2971 after 24 hrs by broth micro dilution method; assay type: functional; details: La 2971, 24 h
Proteus vulgaris [3] = assay: Antibacterial activity against Proteus vulgaris ATCC 8427 after 24 hrs by broth micro dilution method; assay type: functional; details: ATCC 8427, 24 h
[4] = test system: Mycolicibacterium smegmatis; assay: Antibacterial activity against Mycobacterium smegmatis CCM 2067 after 24 hrs by broth micro dilution method; assay type: functional; details: CCM 2067, 24 h
Pseudomonas aeruginosa [5] = assay: Antibacterial activity against Pseudomonas aeruginosa ATCC 27853 after 24 hrs by broth micro dilution method; assay type: functional; details: ATCC 27853, 24 h
Rhodotorula mucilaginosa [6] = assay: Antifungal activity against Rhodotorula rubra DSM 70403 after 24 hrs by broth micro dilution method; assay type: functional; details: DSM 70403, 24 h
In short: (§1)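 Broth microdilution was run in cation-adjusted Mueller Hinton Broth. Compounds were dissolved in DMSO at 2 mg mL^-1 and serially diluted two-fold. Yeast precultures were grown in Malt Extract Broth for 48 h. The final inoculum was about 10⁶ cfu mL^-1, and plates were incubated at 37 °C for 24 h. The MIC was read from this series.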

Debaryomyces hansenii [7] = assay: Antifungal activity against Debaryomyces hansenii DSM 70238 after 24 hrs by broth micro dilution method; assay type: functional; details: DSM 70238, 24 h; in short: as §1
[8] = Cytotoxicity against human 23132/87 cells assessed as cell viability at 10 uM after 24 hrs by MTT assay; assay type: functional; details: 23132-87, 24 h, read-out: Activity
In short: (§2)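 Cells were seeded at 3.10³–5.10³ per well in RPMI 1640 with 10% FBS, 4 mM L-glutamine and penicillin/streptomycin, then held 24 h at 37 °C under 5% CO₂. Ligands (DMSO, final 0.5% v/v) were added at 0.1–100 for 24 or 48 h. MTT was added for 4 h and dissolved in 50% DMF/5% SDS. A570 was read, and cytotoxicity was calculated as 100×(OD treated/OD untreated).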

[9] = Cytotoxicity against human 23132/87 cells assessed as cell viability at 100 uM after 24 hrs by MTT assay; assay type: functional; details: 23132-87, 24 h, read-out: Activity; in short: as §2
[10] = Cytotoxicity against human 23132/87 cells assessed as cell viability at 0.1 uM after 48 hrs by MTT assay; assay type: functional; details: 23132-87, 48 h, read-out: Activity; in short: as §2
[11] = Cytotoxicity against human 23132/87 cells assessed as cell viability at 100 uM after 48 hrs by MTT assay; assay type: functional; details: 23132-87, 48 h, read-out: Activity; in short: as §2
A549 [12] = assay: Cytotoxicity against human A549 cells assessed as cell viability at 0.1 uM after 24 hrs by MTT assay; assay type: functional; details: A549, 24 h, read-out: Activity; in short: as §2
A549 [13] = assay: Cytotoxicity against human A549 cells assessed as cell viability at 1 uM after 24 hrs by MTT assay; assay type: functional; details: A549, 24 h, read-out: Activity; in short: as §2
A549 [14] = assay: Cytotoxicity against human A549 cells assessed as cell viability at 10 uM after 24 hrs by MTT assay; assay type: functional; details: A549, 24 h, read-out: Activity; in short: as §2
A549 [15] = assay: Cytotoxicity against human A549 cells assessed as cell viability at 0.1 uM after 48 hrs by MTT assay; assay type: functional; details: A549, 48 h, read-out: Activity; in short: as §2
A549 [16] = assay: Cytotoxicity against human A549 cells assessed as cell viability at 1 uM after 48 hrs by MTT assay; assay type: functional; details: A549, 48 h, read-out: Activity; in short: as §2
A549 [17] = assay: Cytotoxicity against human A549 cells assessed as cell viability at 10 uM after 48 hrs by MTT assay; assay type: functional; details: A549, 48 h, read-out: Activity; in short: as §2
A549 [18] = assay: Cytotoxicity against human A549 cells assessed as cell viability at 100 uM after 48 hrs by MTT assay; assay type: functional; details: A549, 48 h, read-out: Activity; in short: as §2
A549 [19] = assay: Induction of apoptosis in human A549 cells assessed as DNA fragmentation at 100 uM after 24 hrs by DNA fragmentation assay; assay type: functional, cell-based
In short: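 10 × 10⁴ cells were seeded in 6-well plates and treated with ligand for 24 h. Cells were then collected and washed in PBS, and DNA was extracted with a kit. Extracts were run on 1.5% agarose alongside a 100 bp marker, an untreated control and DMSO-treated controls, and ladders were visualized under UV.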

23132-87 = assay: Induction of apoptosis in human 23132/87 cells assessed as change in nuclear appearance at 100 uM after 24 hrs by hoechst nuclear staining; assay type: functional, cell-based
In short: (§3)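 Cells grown in 6-well plates were treated for 24 h, washed three times in PBS and fixed in ice-cold methanol for 10 min. They were stained with Hoechst 33258 for 5 min, destained in double-distilled water for 5 min and examined by fluorescence microscopy. Untreated and DMSO-treated cells served as controls.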

A549 [20] = assay: Induction of apoptosis in human A549 cells assessed as change in nuclear appearance at 100 uM after 24 hrs by hoechst nuclear staining; assay type: functional, cell-based; in short: as §3
Calf thymus DNA = assay: Binding affinity to calf thymus DNA assessed as change in electromagnetic spectrum at 500 uM by UV-vis spectroscopy; assay type: nucleic-acid assay; details: Bos taurus
In short: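 CT-DNA was prepared in ddH₂O and judged protein-free by an A260/A280 ratio of 1.8:1. UV–visible absorption spectra of the DNA solution were recorded without ligand and with increasing ligand amounts.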

Staphylococcus aureus [21] = assay: Antibacterial activity against Staphylococcus aureus ATCC 6538 after 24 hrs by agar disk diffusion assay; assay type: functional
In short: (§4)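 Disk diffusion with sterile 6 mm discs loaded with DMSO solutions of the test agents and placed on inoculated agar. Bacteria were pre-grown in Nutrient Broth at 30 °C for 24 h, and plates were incubated at 35 °C for 24 h. Each plate carried a reference antibiotic disc matched to the organism, and a DMSO-only solvent control was run.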

Bacillus cereus [22] = assay: Antibacterial activity against Bacillus cereus ATCC 7064 after 24 hrs by agar disk diffusion assay; assay type: functional; in short: as §4
Proteus vulgaris [23] = assay: Antibacterial activity against Proteus vulgaris ATCC 8427 after 24 hrs by agar disk diffusion assay; assay type: functional; in short: as §4
Listeria monocytogenes = assay: Antibacterial activity against Listeria monocytogenes ATCC 15313 after 24 hrs by agar disk diffusion assay; assay type: functional; in short: as §4
Pseudomonas aeruginosa [24] = assay: Antibacterial activity against Pseudomonas aeruginosa ATCC 27853 after 24 hrs by agar disk diffusion assay; assay type: functional; in short: as §4
Rhodotorula mucilaginosa [25] = assay: Antifungal activity against Rhodotorula rubra DSM 70403 after 72 hrs by agar disk diffusion assay; assay type: functional
In short: (§5)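 Sterile 6 mm paper discs were loaded with ligand solution freshly prepared in DMSO and placed on inoculated agar. The inoculum came from broth cultures: bacteria in Nutrient Broth at 30 °C for 24 h, yeasts in Malt Extract Broth for 48 h. Plates were incubated at 35 °C for 24 h (bacteria) or 25 °C for 72 h (yeasts). A DMSO solvent control and a reference antibiotic disc were included on each plate.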

Candida albicans = assay: Antifungal activity against Candida albicans ATCC 10231 after 72 hrs by agar disk diffusion assay; assay type: functional; in short: as §5
[26] = test system: Hanseniaspora guilliermondii; assay: Antifungal activity against Hanseniaspora guilliermondii DSM 3432 after 72 hrs by agar disk diffusion assay; assay type: functional; in short: as §5
Debaryomyces hansenii [27] = assay: Antifungal activity against Debaryomyces hansenii DSM 70238 after 72 hrs by agar disk diffusion assay; assay type: functional; in short: as §5

For O=C1CCSCCC(=O)Nc2nc(nc(-c3ccccc3)n2)NC(=O)CCSCCC(=O)Nc2nc(nc(-c3ccccc3)n2)N1, the MIC (Escherichia coli) was 25 µg/mL (≈ 37.9 µM), the MIC (Staphylococcus aureus [1]) was 25 µg/mL (≈ 37.9 µM) and the MIC (Bacillus cereus [2]) was 12.5 µg/mL (≈ 19 µM). For the same compound, the MIC (Micrococcus luteus) was 12.5 µg/mL (≈ 19 µM), the MIC (Proteus vulgaris [3]) was 25 µg/mL (≈ 37.9 µM) and the MIC [4] was 50 µg/mL (≈ 75.9 µM). The MIC (Pseudomonas aeruginosa [5]) was 25 µg/mL (≈ 37.9 µM), the MIC (Rhodotorula mucilaginosa [6]) was 6.25 µg/mL (≈ 9.49 µM) and the MIC (Debaryomyces hansenii [7]) was 3.12 µg/mL (≈ 4.74 µM). The viability at 10 µM [8] was over 86%, the viability at 100 µM [9] was over 86% and the viability at 0.1 µM [10] was over 86%. It also gave a viability at 100 µM [11] of over 86%, a viability at 0.1 µM (A549 [12]) of over 86% and a viability at 1 µM (A549 [13]) of over 86%. For the same compound, the viability at 10 µM (A549 [14]) was over 86%, the viability at 0.1 µM (A549 [15]) was over 86% and the viability at 1 µM (A549 [16]) was over 86%. The viability at 10 µM (A549 [17]) was over 86%, the viability at 100 µM (A549 [18]) was over 86% and the Activity (A549 [19]) was “inactive”. For the same compound, the Activity (23132-87) was “inactive”, the Activity (A549 [20]) was “inactive” and the Activity (Calf thymus DNA) was “inactive”. The “inhibition zone (IZ)” value (Staphylococcus aureus [21]) was 10 mm, the “inhibition zone (IZ)” value (Bacillus cereus [22]) was 13 mm and the “inhibition zone (IZ)” value (Proteus vulgaris [23]) was 11 mm. The “inhibition zone (IZ)” value (Listeria monocytogenes) was 10 mm, the “inhibition zone (IZ)” value (Pseudomonas aeruginosa [24]) was 11 mm and the “inhibition zone (IZ)” value (Rhodotorula mucilaginosa [25]) was 16 mm. The “inhibition zone (IZ)” value (Candida albicans) was 19 mm, the “inhibition zone (IZ)” value [26] was 19 mm and the “inhibition zone (IZ)” value (Debaryomyces hansenii [27]) was 18 mm.

With O=C1CCSSCCC(=O)Nc2nc(nc(-c3ccccc3)n2)NC(=O)CCSSCCC(=O)Nc2nc(nc(-c3ccccc3)n2)N1 the MIC (Escherichia coli) was 25 µg/mL (≈ 34.6 µM), the MIC (Staphylococcus aureus [1]) was 12.5 µg/mL (≈ 17.3 µM) and the MIC (Bacillus cereus [2]) was 6.25 µg/mL (≈ 8.65 µM). It also gave an MIC (Micrococcus luteus) of 6.25 µg/mL (≈ 8.65 µM), an MIC (Proteus vulgaris [3]) of 12.5 µg/mL (≈ 17.3 µM) and an MIC [4] of 25 µg/mL (≈ 34.6 µM). For the same compound, the MIC (Pseudomonas aeruginosa [5]) was 25 µg/mL (≈ 34.6 µM), the MIC (Rhodotorula mucilaginosa [6]) was 3.12 µg/mL (≈ 4.32 µM) and the MIC (Debaryomyces hansenii [7]) was 1.56 µg/mL (≈ 2.16 µM). It also gave a viability at 10 µM [8] of over 86%, a viability at 100 µM [9] of over 86% and a viability at 0.1 µM [10] of over 86%. The viability at 100 µM [11] was over 86%, the viability at 0.1 µM (A549 [12]) was over 86% and the viability at 1 µM (A549 [13]) was over 86%. The viability at 10 µM (A549 [14]) was over 86%, the viability at 0.1 µM (A549 [15]) was over 86% and the viability at 1 µM (A549 [16]) was over 86%. For the same compound, the viability at 10 µM (A549 [17]) was over 86%, the viability at 100 µM (A549 [18]) was over 86% and the Activity (A549 [19]) was “inactive”. The Activity (23132-87) was “inactive”, the Activity (A549 [20]) was “inactive” and the Activity (Calf thymus DNA) was “inactive”. The “inhibition zone (IZ)” value (Staphylococcus aureus [21]) was 12 mm, the “inhibition zone (IZ)” value (Bacillus cereus [22]) was 15 mm and the “inhibition zone (IZ)” value (Proteus vulgaris [23]) was 13 mm. The “inhibition zone (IZ)” value (Listeria monocytogenes) was 10 mm, the “inhibition zone (IZ)” value (Pseudomonas aeruginosa [24]) was 11 mm and the “inhibition zone (IZ)” value (Rhodotorula mucilaginosa [25]) was 21 mm. The “inhibition zone (IZ)” value (Candida albicans) was 19 mm, the “inhibition zone (IZ)” value [26] was 22 mm and the “inhibition zone (IZ)” value (Debaryomyces hansenii [27]) was 22 mm.
